Measurements as given in ChEMBL document CHEMBL1125484, “Nonpeptide angiotensin II receptor antagonists: synthetic and computational chemistry of N-[[4-[2-(2H-tetrazol-5-yl)-1-cycloalken-1-yl]phenyl]methyl]imidazole derivatives and their in vitro activity” (J Med Chem, 1992).

How the values were obtained:
[1] = molecular target: T1, Type-1 angiotensin II receptor B (Rattus norvegicus, UniProt P29089); assay: Concentration required to inhibit binding of radioligand [125I]AII to angiotensin II receptor, type 1 in rat adrenal glomerulosa tissue
T1 sequence (P29089 whole entry): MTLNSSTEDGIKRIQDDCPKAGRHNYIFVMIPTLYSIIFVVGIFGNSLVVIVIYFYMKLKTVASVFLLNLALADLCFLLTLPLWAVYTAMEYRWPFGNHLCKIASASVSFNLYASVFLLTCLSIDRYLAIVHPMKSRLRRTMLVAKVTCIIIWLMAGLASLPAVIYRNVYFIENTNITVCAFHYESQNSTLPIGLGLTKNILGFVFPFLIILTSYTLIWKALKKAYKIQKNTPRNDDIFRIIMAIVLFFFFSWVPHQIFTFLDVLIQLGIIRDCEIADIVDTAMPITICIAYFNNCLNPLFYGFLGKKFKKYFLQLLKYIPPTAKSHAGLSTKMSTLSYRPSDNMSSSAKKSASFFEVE
In short: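 Buffer was 50 mM Tris, 120 mM NaCl, 5 mM MgCl2, 1 mM DTT and 0.05% BSA, with 8–15 μg protein. Antagonists were tested at 10 nM–100 μM, and nonspecific binding was defined with 0.1 μM [Sar1,Ile8]AII. Bound ligand was filtered and gamma-counted in triplicate. IC50 was taken from the linear portion of the displacement curve.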

[2] = Partition coefficient (logP); assay type: physicochemical; settings: octanol/water
Oryctolagus cuniculus = species: Oryctolagus cuniculus; assay: pA2 value was determined by the compound's ability to antagonize the AII-induced contraction of rabbit aorta rings.; assay type: functional; settings: read-out: pA2 (converted)
In short: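 Thoracic aorta rings (3 mm) from New Zealand white rabbits were held in 37 °C physiological salt solution aerated with 95% O2/5% CO2, and isometric tension was recorded. A cumulative AII curve (10^-10 to 10^-7 M) was run, the tissue washed, and the compound added in DMSO for 30 min before the AII curve was repeated. Responses were expressed as % of control maximum, with EC50s from four-parameter logistic fits.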

SMILES | IC50 [1] [nM] | logP [2] | Kb (Oryctolagus cuniculus) [nM]
CCCCc1nc(Cl)c(CO)n1Cc1ccc(C2=C(c3nn[nH]n3)CCCCC2)cc1 | 2800 | 4.9 | 468
CCCCc1nc(Cl)c(C(=O)O)n1Cc1ccc(C2=C(c3nnn[nH]3)CCC2)cc1 | 310 | 4.25 | 14.5
CCCCc1nc(Cl)c(C(=O)O)n1Cc1ccc(C2=C(c3nn[nH]n3)CCCCC2)cc1 | 390 | 5.37 | 12
CCCCc1nc(Cl)c(CO)n1Cc1ccc(C2=C(c3nnn[nH]3)CCCC2)cc1 |  | 4.34 | 129
CCCCc1nc(Cl)c(C(=O)O)n1Cc1ccc(C2=C(c3nn[nH]n3)CCCC2)cc1 | 400 | 4.81 | 4.07

Continued, in another order:

IC50 [1] [nM] | logP [2] | SMILES | Kb (Oryctolagus cuniculus) [nM]
3500 | 3.78 | CCCCc1nc(Cl)c(CO)n1Cc1ccc(C2=C(c3nnn[nH]3)CCC2)cc1 | 355
 | 4.92 | CCCCc1nc(Cl)c(C(=O)O)n1Cc1ccc(-c2ccccc2-c2nn[nH]n2)cc1 [CARBOXYLIC ACID METABOLITE] | 0.234
 | 4.45 | CCCCc1nc(Cl)c(CO)n1Cc1ccc(-c2ccccc2-c2nnn[nH]2)cc1 [LOSARTAN] | 3.8
